Tests used:
Vero = assay: Cytotoxic activity against vero cells was evaluated.; format: functional; conditions: Chlorocebus sabaeus, read-out: ID50 (the source's name)
Summary of the method: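 Drug toxicity measured in rapidly dividing Vero cells over 3 days; 50% inhibitory dose (ID50) derived by linear regression analysis.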

Human alphaherpesvirus 1 [1] = assay: Effect of compound on thymidine kinase in the herpes simplex type-2 infected cells; format: functional, Human alphaherpesvirus 2
Human alphaherpesvirus 2 [2] = assay: Antiviral activity against herpes simplex type-2 expressed as ED90; format: functional
Summary of the method: (§1)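 Plaque reduction in confluent mycoplasma-free Vero cells infected with HSV-1 strain F or HSV-2 strain G (about 100 plaques/well), rocked 1 h, inoculum removed, PBS (pH 7.2) wash. Five or more drug concentrations in maintenance medium with 0.1% pooled human globulin, in replicate.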

Human alphaherpesvirus 1 [3] = assay: Antiviral activity against herpes simplex type-1 expressed as ED90; format: functional; summary of the method: as §1
Human alphaherpesvirus 2 [4] = assay: Antiviral activity against herpes simplex type-2 expressed as ED50; format: functional; conditions: read-out: ED50 (the source's name); summary of the method: as §1
Human alphaherpesvirus 1 [5] = assay: Antiviral activity against herpes simplex type-1 expressed as ED50; format: functional; conditions: read-out: ED50 (the source's name); summary of the method: as §1
[6] = molecular target: T1, Thymidine kinase (Human herpesvirus 2) (UniProt Q6L709); assay: Effect on thymidine kinase in the herpes simplex type-2 infected cells; format: functional; design: concentration or dose not given beside the values
T1 sequence (whole entry): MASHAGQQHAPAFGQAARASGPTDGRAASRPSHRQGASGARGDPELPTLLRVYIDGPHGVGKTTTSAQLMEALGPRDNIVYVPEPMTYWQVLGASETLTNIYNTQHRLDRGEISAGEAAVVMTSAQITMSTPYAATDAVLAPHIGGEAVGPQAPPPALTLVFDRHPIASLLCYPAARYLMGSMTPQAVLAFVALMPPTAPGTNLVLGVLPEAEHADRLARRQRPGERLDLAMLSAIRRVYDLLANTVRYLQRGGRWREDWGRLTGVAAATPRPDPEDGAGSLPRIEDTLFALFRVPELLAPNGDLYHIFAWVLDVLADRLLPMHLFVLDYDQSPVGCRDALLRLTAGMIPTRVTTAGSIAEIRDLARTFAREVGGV

[7] = system: Human alphaherpesvirus 1 (HSV-1); assay: Ratio of ID50/ID90 in HSV-1 infected cells; format: ADME, organism-based; conditions: human alphaherpesvirus 1, HSV-1 infected cells; read-out: Therapeutic index
Summary of the method: (§2)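 Ratio of two measurements. ID50 came from 3-day growth of rapidly dividing Vero cells, by linear regression. ED90 came from plaque reduction in confluent Vero cells infected with HSV-1 strain F or HSV-2 strain G (about 100 plaques/well). After 1 h adsorption, compounds were added at ≥5 concentrations in medium with 0.1% human globulin. Plaques grew 48 h, then were formalin-fixed, crystal-violet-stained and counted; regression was against log concentration.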

L1210 = assay: In vitro inhibitory activity against L1212/0 cell line; format: functional; conditions: Mus musculus, read-out: ID50 (the source's name)
Summary of the method: (§3)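 Mouse leukemia cells (L1210/0, P815/0, P815/Ara-C) at 4×10^4 cells/mL in McCoy's 5A with 15% fetal calf serum, nucleoside added as 20-fold concentrate; 96 h at 37 °C in 5% CO2. Cells Coulter-counted, percent growth inhibition and 50% growth-inhibiting concentration calculated.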

P815 [8] = assay: In vitro inhibitory activity against P815/0 cell line; format: functional; conditions: Mus musculus, read-out: ID50 (the source's name); summary of the method: as §3
[9] = system: Human alphaherpesvirus 2 (HSV-2); assay: Ratio of ID50/ID90 in HSV-2 infected cells; format: ADME, organism-based; conditions: human alphaherpesvirus 2, HSV-2 infected cells; read-out: Therapeutic index; summary of the method: as §2
P815 [10] = assay: In vitro inhibitory activity against P815/ara-C cell line; format: functional; conditions: Mus musculus, read-out: ID50 (the source's name); summary of the method: as §3
[11] = system: Human alphaherpesvirus 1 (HSV-1); assay: Ratio of ID50/ID90 in HSV-1 in fected cells; format: ADME, organism-based; conditions: human alphaherpesvirus 1, HSV-1 infected cells; read-out: Therapeutic index; summary of the method: as §2
[12] = system: Human alphaherpesvirus 1 (HSV-1); assay: (§4) Ratio of ID50/ID90 in HSV-1; format: ADME, organism-based; conditions: human alphaherpesvirus 1, in vivo; summary of the method: as §2
[13] = system: Human alphaherpesvirus 2 (HSV-2); assay: (§5) Ratio of ID50/ID90 in HSV-2; format: ADME, organism-based; conditions: human alphaherpesvirus 2, in vivo; summary of the method: as §2
[14] = as §5; format: functional
[15] = as §4; format: functional

## CCOC(=O)/C=C/c1cn([C@@H]2O[C@H](CO)[C@@H](O)[C@@H]2F)c(=O)nc1N
Vero
  IC50: 126 µM
Human alphaherpesvirus 1 [1]
  Control: 107%
Human alphaherpesvirus 2 [2]
  ED90: >100 µM
Human alphaherpesvirus 1 [3]
  ED90: >100 µM
Human alphaherpesvirus 2 [4]
  EC50: > 100 µM
Human alphaherpesvirus 1 [5]
  EC50: > 100 µM

## Nc1nc(=O)n([C@@H]2O[C@H](CO)[C@@H](O)[C@@H]2F)cc1/C=C/C(=O)[O-].[Na+]
Vero
  IC50: > 200 µM
Human alphaherpesvirus 2 [2]
  ED90: >100 µM
[6]
  Control: 111%
Human alphaherpesvirus 1 [3]
  ED90: >100 µM
Human alphaherpesvirus 2 [4]
  EC50: > 100 µM
Human alphaherpesvirus 1 [5]
  EC50: > 100 µM

## C[Si](C)(C)C#Cc1cn([C@@H]2O[C@H](CO)[C@@H](O)[C@@H]2F)c(=O)[nH]c1=O
[7]
  selectivity ratio: 0.4
L1210
  IC50: 17.8 µM
Vero
  IC50: 17.1 µM
Human alphaherpesvirus 2 [2]
  ED90: 32.1 µM
[6]
  Control: 95.8%
Human alphaherpesvirus 1 [3]
  ED90: 39.5 µM
P815 [8]
  IC50: 9.8 µM
[9]
  selectivity ratio: 0.5
P815 [10]
  IC50: 107 µM
Human alphaherpesvirus 2 [4]
  EC50: 5.1 µM
Human alphaherpesvirus 1 [5]
  EC50: 5.7 µM

## C#Cc1cn([C@@H]2O[C@H](CO)[C@@H](O)[C@@H]2F)c(=O)nc1N
[7]
  selectivity ratio: 4
L1210
  IC50: 10.1 µM
Vero
  IC50: 30 µM
Human alphaherpesvirus 2 [2]
  ED90: 6 µM
[6]
  Control: 86.3%
Human alphaherpesvirus 1 [3]
  ED90: 7.5 µM
P815 [8]
  IC50: 52.1 µM
[9]
  selectivity ratio: 5
P815 [10]
  IC50: > 300 µM
Human alphaherpesvirus 2 [4]
  EC50: 0.64 µM
Human alphaherpesvirus 1 [5]
  EC50: 2.1 µM

## CCc1cn([C@@H]2O[C@H](CO)[C@@H](O)[C@@H]2F)c(=O)nc1N
[7]
  selectivity ratio: 251
Vero
  IC50: 143 µM
Human alphaherpesvirus 2 [2]
  ED90: 4.9 µM
[6]
  Control: 101%
Human alphaherpesvirus 1 [3]
  ED90: 0.57 µM
[9]
  selectivity ratio: 29
Human alphaherpesvirus 2 [4]
  EC50: 0.32 µM
Human alphaherpesvirus 1 [5]
  EC50: 0.035 µM

## Cc1cn([C@@H]2O[C@H](CO)[C@@H](O)[C@@H]2F)c(=O)nc1N
[11]
  selectivity ratio: 31
Vero
  IC50: 1.5 µM
Human alphaherpesvirus 2 [2]
  ED90: 0.1 µM
[6]
  Control: 110%
Human alphaherpesvirus 1 [3]
  ED90: 0.048 µM
[9]
  selectivity ratio: 15
Human alphaherpesvirus 2 [4]
  EC50: 0.026 µM
Human alphaherpesvirus 1 [5]
  EC50: 0.006 µM

## C#Cc1cn([C@@H]2O[C@H](CO)[C@@H](O)[C@@H]2F)c(=O)[nH]c1=O
[7]
  selectivity ratio: 1.3
L1210
  IC50: 23.5 µM
Vero
  IC50: 62 µM
Human alphaherpesvirus 2 [2]
  ED90: 7.9 µM
[6]
  Control: 90.8%
Human alphaherpesvirus 1 [3]
  ED90: 46.6 µM
P815 [8]
  IC50: 20.4 µM
[9]
  selectivity ratio: 8
P815 [10]
  IC50: 84.7 µM
Human alphaherpesvirus 2 [4]
  EC50: 3 µM
Human alphaherpesvirus 1 [5]
  EC50: 1.9 µM

## Nc1nc(=O)n([C@@H]2O[C@H](CO)[C@@H](O)[C@@H]2F)cc1/C=C/I
[12]
  selectivity ratio: > 270
[13]
  selectivity ratio: > 87
Vero
  IC50: > 200 µM
Human alphaherpesvirus 2 [2]
  ED90: 2.3 µM
[6]
  Control: 101%
Human alphaherpesvirus 1 [3]
  ED90: 0.74 µM
Human alphaherpesvirus 2 [4]
  EC50: 0.027 µM
Human alphaherpesvirus 1 [5]
  EC50: 0.088 µM

## C=Cc1cn([C@@H]2O[C@H](CO)[C@@H](O)[C@@H]2F)c(=O)nc1N
[7]
  selectivity ratio: 103
L1210
  IC50: 10.7 µM
Vero
  IC50: 41 µM
Human alphaherpesvirus 2 [2]
  ED90: 0.59 µM
[6]
  Control: 111%
Human alphaherpesvirus 1 [3]
  ED90: 0.4 µM
P815 [8]
  IC50: 23.8 µM
[9]
  selectivity ratio: 70
P815 [10]
  IC50: > 300 µM
Human alphaherpesvirus 2 [4]
  EC50: 0.062 µM
Human alphaherpesvirus 1 [5]
  EC50: 0.025 µM

## Cc1cn([C@@H]2O[C@H](CO)[C@@H](O)[C@@H]2F)c(=O)[nH]c1=O [5-METHYL-2'-FLUOROARAURACIL]
L1210
  IC50: 2.95 µM
Vero
  IC50: 2.8 µM
Human alphaherpesvirus 2 [2]
  ED90: 0.09 µM
[6]
  Control: 94.1%
Human alphaherpesvirus 1 [3]
  ED90: 0.042 µM
P815 [8]
  IC50: 0.98 µM
P815 [10]
  IC50: 12.4 µM
Human alphaherpesvirus 2 [4]
  EC50: 0.023 µM
Human alphaherpesvirus 1 [5]
  EC50: 0.01 µM

## Nc1nc(=O)n([C@@H]2O[C@H](CO)[C@@H](O)[C@@H]2F)cc1/C=C/Br
[14]
  Therapeutic index: 5
[15]
  Therapeutic index: 44
Vero
  IC50: 23 µM
Human alphaherpesvirus 2 [2]
  ED90: 4.5 µM
[6]
  Control: 104%
Human alphaherpesvirus 1 [3]
  ED90: 0.52 µM
Human alphaherpesvirus 2 [4]
  EC50: 0.037 µM
Human alphaherpesvirus 1 [5]
  EC50: 0.068 µM

## O=c1[nH]c(=O)n([C@@H]2O[C@H](CO)[C@@H](O)[C@@H]2F)cc1/C=C/I
[7]
  selectivity ratio: 509
Vero
  IC50: 56 µM
Human alphaherpesvirus 2 [2]
  ED90: 0.84 µM
[6]
  Control: 96.2%
Human alphaherpesvirus 1 [3]
  ED90: 0.11 µM
[9]
  selectivity ratio: 67
Human alphaherpesvirus 2 [4]
  EC50: 0.15 µM
Human alphaherpesvirus 1 [5]
  EC50: 0.037 µM

## O=c1[nH]c(=O)n([C@@H]2O[C@H](CO)[C@@H](O)[C@@H]2F)cc1/C=C/Cl
[7]
  selectivity ratio: 227
Vero
  IC50: 159 µM
Human alphaherpesvirus 2 [2]
  ED90: 5.5 µM
[6]
  Control: 106%
Human alphaherpesvirus 1 [3]
  ED90: 0.7 µM
[9]
  selectivity ratio: 29
Human alphaherpesvirus 2 [4]
  EC50: 0.52 µM
Human alphaherpesvirus 1 [5]
  EC50: 0.059 µM

## C=Cc1cn([C@@H]2O[C@H](CO)[C@@H](O)[C@@H]2F)c(=O)[nH]c1=O
[7]
  selectivity ratio: 251
L1210
  IC50: 29 µM
Vero
  IC50: 10.8 µM
Human alphaherpesvirus 2 [2]
  ED90: 0.56 µM
[6]
  Control: 109%
Human alphaherpesvirus 1 [3]
  ED90: 0.043 µM
P815 [8]
  IC50: 20.8 µM
[9]
  selectivity ratio: 19
P815 [10]
  IC50: 32.8 µM
Human alphaherpesvirus 2 [4]
  EC50: 0.09 µM
Human alphaherpesvirus 1 [5]
  EC50: 0.009 µM

## O=c1[nH]c(=O)n([C@@H]2O[C@H](CO)[C@@H](O)[C@@H]2F)cc1/C=C/Br
[7]
  selectivity ratio: 216
Vero
  IC50: 101 µM
Human alphaherpesvirus 2 [2]
  ED90: 0.73 µM
[6]
  Control: 86%
Human alphaherpesvirus 1 [3]
  ED90: 0.47 µM
[9]
  selectivity ratio: 138
Human alphaherpesvirus 2 [4]
  EC50: 0.13 µM
Human alphaherpesvirus 1 [5]
  EC50: 0.067 µM

## O=c1[nH]c(=O)n([C@H]2C[C@H](O)[C@@H](CO)O2)cc1/C=C/Br [BRIVUDINE]
[7]
  selectivity ratio: 3080
Vero
  IC50: 191 µM
Human alphaherpesvirus 2 [2]
  ED90: 17 µM
[6]
  Control: 110%
Human alphaherpesvirus 1 [3]
  ED90: 0.062 µM
[9]
  selectivity ratio: 11
Human alphaherpesvirus 2 [4]
  EC50: 0.23 µM
Human alphaherpesvirus 1 [5]
  EC50: 0.019 µM

Reference: ChEMBL document CHEMBL1123010, “Nucleosides. 133. Synthesis of 5-alkenyl-1-(2-deoxy-2-fluoro-beta-D-arabinofuranosyl)cytosines and related pyrimidine nucleosides as potential antiviral agents” (J Med Chem, 1985)
